Rows were chosen to be rich in hits. Some 2.6% of all compounds tested hit in one or more screens of this group.
SENP6 inh – SENP6 protease inhibitors, primary screen, biochemical, luminescence, uHTS; Recombinant SENP6 catalytic domain, aminoluciferin luminescence; AID 2599, 2010; inhibition, % at 10 µM; Sentrin-specific protease 6 (Homo sapiens), Q9GZR1; hit rate 1.8% among 330,000;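 active = inhibition above about 50% at the single tested dose, limit read from the data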;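 also: plate controls were DMSO wells with enzyme for no effect and DMSO wells lacking enzyme for full effect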
SENP1 FRET inh – human SENP1 catalytic domain inhibitors, primary screen, biochemical, FRET, uHTS | Sentrin-specific protease 1 (Homo sapiens), Q9P0U3 | inhibition, % at 10 µM | hit rate 0.21% among 360,000 | recombinant SENP1 catalytic domain, CyPet-SUMO1-YPet FRET cleavage;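 active = inhibition at least 30% at 10 µM, raw YFP signal under a set limit, fluorescence ratio 0.5 to 1.5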;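 also: 0% = enzyme with DMSO and 100% = no enzyme wells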
Target sequence (Q9P0U3 419-644 limits assumed): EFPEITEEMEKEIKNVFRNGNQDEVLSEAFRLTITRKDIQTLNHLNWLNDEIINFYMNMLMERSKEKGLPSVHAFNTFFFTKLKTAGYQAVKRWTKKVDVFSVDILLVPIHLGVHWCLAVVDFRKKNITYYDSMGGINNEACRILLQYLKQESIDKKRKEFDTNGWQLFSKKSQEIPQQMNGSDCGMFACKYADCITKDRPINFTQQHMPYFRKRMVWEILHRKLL
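Test system: hSENP1 catalytic domain, recombinant; Amount: 20 pM final SENP1 enzyme; Medium: Tris pH 8 buffer plus EDTA, NaCl, BME, BSA, NP40, catalase; Schedule: 50 min enzyme reaction, room temperature, light-protected; Technique: FRET fluorescence in CFP and YFP emission channels; Controls: no-enzyme wells low, DMSO-plus-enzyme wells high control.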
SENP8 block-1 – SENP8 protease inhibitors, primary screen, biochemical, luminescence. Sentrin-specific protease 8 (Homo sapiens), Q96LD8. purified SENP8, Z-RLRGG-aminoluciferin cleavage. inhibition, % at 10 µM. hit rate 1.2% among 330,000; in the data active = inhibition above about 50%
Target sequence (Q96LD8 whole entry, looked up): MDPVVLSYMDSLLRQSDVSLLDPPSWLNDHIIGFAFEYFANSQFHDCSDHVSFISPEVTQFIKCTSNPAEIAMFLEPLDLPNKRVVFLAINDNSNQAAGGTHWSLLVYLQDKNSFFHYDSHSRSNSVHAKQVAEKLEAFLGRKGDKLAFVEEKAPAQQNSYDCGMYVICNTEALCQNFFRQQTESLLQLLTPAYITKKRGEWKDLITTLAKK
SENP7 block – SENP7 protease inhibitors, primary screen, biochemical, luminescence, uHTS | Sentrin-specific protease 7 (Homo sapiens), Q9BQF6 | hit rate 1.5% among 330,000 | recombinant SENP7, Z-RLRGG-aminoluciferin luminescence, 40 min | inhibition, % at 5 µM | AID 434973, 2010;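 active = inhibition above about 50% at the single test dose, limit read from the data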;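 also: plate controls were DMSO with enzyme for no effect and no enzyme buffer wells for full effect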
Platelet DG rel – inhibitors of platelet dense granule secretion, primary screen, cell-based, MLPCN, human platelets. inhibition, %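 (compounds screened at 7.5 µM in platelet-rich plasma)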. hit rate 0.22% among 300,000. human platelet-rich plasma, SFLLRN dense granule ATP release, luminescence;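 active = mean replicate score, as percent of positive control, at or above 50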
SENP8 block-2 – human SENP8 protease inhibitors, primary screen, biochemical, fluorescence, Nedd8 protein substrate, uHTS; Sentrin-specific protease 8 (Homo sapiens), Q96LD8; hit rate 0.64% among 360,000; inhibition, % at 20 µM; recombinant SENP8; AID 602440, 2012; in the data active = inhibition mostly above about 40%, no sharp cut-off; inactive = mostly below about 27%
SENP8 conf – SENP8 protease inhibitors, retest, confirmation, biochemical, luminescence, single concentration. hit rate 40% among 6,200. inhibition, % at 12.5 µM. Recombinant SENP8, Z-RLRGG-aminoluciferin luminescence, 60 min. shares compounds with SENP7 block. AID 488912, 2010;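 active = mean inhibition across replicates above about 50%, limit read from the data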
SENP6 confirm – SENP6 protease inhibitors, confirmation, biochemical, luminescence, single concentration; shares compounds with SENP7 block; recombinant SENP6, Z-RLRGG-aminoluciferin luminescence; inhibition, % at 12.5 µM; hit rate 58% among 6,200
SENP7 confirm – SENP7 protease inhibitors, retest, confirmation, biochemical, luminescence, single concentration | AID 488917, 2010 | shares compounds with SENP7 block | inhibition, % at 12.5 µM | recombinant SENP7, Z-RLRGG-aminoluciferin luminescence, 40 min | hit rate 69% among 6,200
Casp3 SENP sel – caspase-3 protease inhibitors, confirmation, selectivity assay for SENP inhibitor project, biochemical, single concentration | shares compounds with SENP7 block | purified caspase-3, Z-DEVD-aminoluciferin luminescence, 60 min | inhibition, % at 12.5 µM | hit rate 60% among 6,200 | AID 488918, 2010;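 active = mean inhibition above about 50%, limit read from the data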;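 also: plate controls were enzyme with DMSO for no effect and wells without caspase-3 for full effect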
Luc interf – counter-screen for SENP inhibitors: luminescence interference; hit rate 39% among 6,200; AID 488919; inhibition, % at 12.5 µM; Pre-incubated SENP8/Z-RLRGG-aminoluciferin, luciferase luminescence interference; shares compounds with SENP7 block;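 active = mean inhibition above about 50% when retested at one dose, limit read from the data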;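 also: plate controls were DMSO wells with completed reaction for no effect and substrate without enzyme for full effect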
* = called active by the depositor; . = no result shown.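 The calls were made as follows, unless noted: active = mean inhibition above about 50% in the one-dose retest (limit read from the data); inactive = the rest.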

SMILES	SENP6 inh	SENP1 FRET inh	SENP8 block-1	SENP7 block	Platelet DG rel	SENP8 block-2	SENP8 conf	SENP6 confirm	SENP7 confirm	Casp3 SENP sel	Luc interf
N#CC(C#N)=NNc1ccc([N+](=O)[O-])cc1	81*	14	74*	44	9	24	11	82*	93*	61*	83*
COc1ccc(NC(=O)n2ncc3c(C)cccc32)cc1	74*	0	72*	61*	4	33	84*	83*	95*	63*	73*
Cc1ccccc1CC(=O)Nc1ccc(C(=O)N2CCCC2)cc1	41	2	17	55*	48	8	44	40	69*	78*	53*
CC(C)Oc1ccc(C(=O)Nc2ccc([N+](=O)[O-])cc2)cc1	61*	1	26	86*	25	35	19	28	15	23	-1
CCOc1ccc(/C(C)=N/NC(=O)Cn2nc([N+](=O)[O-])cc2C)cc1	-16	0	-6	-13	1	21	.	.	.	.	.
COc1cc(OC)cc(C(=O)Nc2ccc(-n3cnnn3)c(C)c2)c1	94*	1	92*	1	43	12	69*	92*	101*	95*	92*
Cc1cccc(/C=C/C(=O)c2ccc(N3CCOCC3)cc2)c1	89*	.	84*	92*	-3	.	30	34	35	55*	80*
CC(C)CC1NC(=O)N(CC(=O)Nc2cc([N+](=O)[O-])ccc2F)C1=O (stereo not drawn)	-2	3	-1	9	.	0	.	.	.	.	.
Cc1noc(/C=C/c2ccccn2)c1[N+](=O)[O-]	10	-1	-4	-2	1	0	.	.	.	.	.
Cc1ccc(-c2nc(-c3cccnc3)no2)cc1	81*	0	66*	82*	5	26	72*	81*	98*	86*	67*
Cc1ncsc1C(=O)Nc1nc2c(s1)CC(C)CC2 (stereo not drawn)	96*	5	92*	98*	23	-78	-4	72*	93*	84*	26
Cc1ccc(F)c(S(=O)(=O)NC(=O)C2(C)CCN2C(=O)Cc2ccccc2Cl)c1 (stereo not drawn)	.	1	.	.	.	17	.	.	.	.	.
CN(C)c1ccc(Cc2ccc(N(C)C)cc2)cc1	.	3	.	.	.	30*	.	.	.	.	.
CCOc1ccc(NC(=O)c2nccnc2CO)cc1	53*	0	14	48	20	-12	38	35	74*	82*	55*
O=C(O)c1cccc(Nc2ccnc(Nc3cccc(C(=O)O)c3)n2)c1	94*	2	90*	98*	.	19	96*	98*	102*	95*	77*
CCCCNC(=O)C[C@@H]1C[C@@]2(C(=O)OCC)CCCC=C2N(CCC2=CCCCC2)C1=O	.	2	.	.	.	19	.	.	.	.	.
Cc1ccc(N=C/C(C(=O)C(F)(F)F)=C(\O)c2cccs2)cc1	27	-21	20	96*	6	-50	10	6	0	29	56*
CN(C)c1cccc(CNC(=O)c2csc([C@@H]3C[C@H](O)[C@@H](CO)O3)n2)c1	.	0	.	.	.	0	.	.	.	.	.
Cn1cccc1C(=O)OCc1cc(Cl)cc2c1OCOC2	75*	6	45	51*	0	10	70*	72*	90*	47	65*
O=C(Nc1cccc(Cl)c1)N1CCCCCC1	-20	-4	-8	3	6	29	.	.	.	.	.
O=C(O)c1cccc(NC(=O)c2cc(NC(=O)c3ccccc3)cc(NC(=O)c3ccccc3)c2)c1	90*	2	-2	10	-12	0	15	8	0	-5	-5
CCOC(=O)c1cc2c(=O)c3cc(C)ccc3oc2nc1C	45	1	71*	92*	4	-20	25	31	32	60*	10
CCOC(=O)c1sc(NC(=O)c2ccco2)nc1C	59*	3	9	54*	.	-49	6	6	-6	5	-3
CC1(C(=O)OCC(=O)Nc2cc(S(=O)(=O)N3CCOCC3)ccc2Cl)CC1(Cl)Cl (stereo not drawn)	.	1	.	.	.	13	.	.	.	.	.
O=C(Nc1ccc(Cl)cc1Cl)c1ccc(Br)o1	69*	2	55*	46	2	33	-26	-15	2	-6	-6
SMILES	SENP6 inh	SENP1 FRET inh	SENP8 block-1	SENP7 block	Platelet DG rel	SENP8 block-2	SENP8 conf	SENP6 confirm	SENP7 confirm	Casp3 SENP sel	Luc interf
O=C1Nc2ccccc2Oc2cc([N+](=O)[O-])ccc21	21	23	6	9	7	19	.	.	.	.	.
O=C(Oc1ccccc1)N1CCOCC1	13	2	-4	-2	12	3	.	.	.	.	.
CC(=O)Nc1ccc(N/C=C/C(=O)c2ccco2)cc1	11	-18	2	-1	20	-51	.	.	.	.	.
CC(C)c1ccc(-c2cc(C(=O)N3CCOCC3)c3cc(Br)ccc3n2)cc1	-19	1	-4	-10	-4	-14	.	.	.	.	.
CSc1ccc(/C=C/C(=O)N2CCN(c3ccccn3)CC2)cc1	-22	-1	-4	-5	-3	-160	.	.	.	.	.
O=C(O)c1ccc(N/N=C/c2c[nH]c3ccccc23)cc1	97*	7	98*	100*	11	-279	98*	100*	102*	96*	97*

Screening data: PubChem, several laboratories
